Each structure is given as a SMILES string.

Assay [1] deals with cAMP-dependent protein kinase catalytic subunit alpha (Homo sapiens) (UniProt P17612). Put plainly: Inhibition of PKACalpha (unknown origin) at 1 uM relative to control. The conditions noted are these: values are per cent of control. A digest of the protocol: (§1)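 KinomeSCAN competitive binding panel of 100 kinases; compounds tested at 1 µM in duplicate; read-out is percent […] control.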

For assay [2], the target named is Tyrosine-protein kinase SYK (Homo sapiens) (UniProt P43405). Kind of assay: Inhibition of SYK (unknown origin) at 1 uM relative to control. To be noted: values are per cent of control.
For assay [3], the target named is T1, Serine/threonine-protein kinase TBK1 (Homo sapiens) (UniProt Q9UHD2).
T1 sequence (whole entry): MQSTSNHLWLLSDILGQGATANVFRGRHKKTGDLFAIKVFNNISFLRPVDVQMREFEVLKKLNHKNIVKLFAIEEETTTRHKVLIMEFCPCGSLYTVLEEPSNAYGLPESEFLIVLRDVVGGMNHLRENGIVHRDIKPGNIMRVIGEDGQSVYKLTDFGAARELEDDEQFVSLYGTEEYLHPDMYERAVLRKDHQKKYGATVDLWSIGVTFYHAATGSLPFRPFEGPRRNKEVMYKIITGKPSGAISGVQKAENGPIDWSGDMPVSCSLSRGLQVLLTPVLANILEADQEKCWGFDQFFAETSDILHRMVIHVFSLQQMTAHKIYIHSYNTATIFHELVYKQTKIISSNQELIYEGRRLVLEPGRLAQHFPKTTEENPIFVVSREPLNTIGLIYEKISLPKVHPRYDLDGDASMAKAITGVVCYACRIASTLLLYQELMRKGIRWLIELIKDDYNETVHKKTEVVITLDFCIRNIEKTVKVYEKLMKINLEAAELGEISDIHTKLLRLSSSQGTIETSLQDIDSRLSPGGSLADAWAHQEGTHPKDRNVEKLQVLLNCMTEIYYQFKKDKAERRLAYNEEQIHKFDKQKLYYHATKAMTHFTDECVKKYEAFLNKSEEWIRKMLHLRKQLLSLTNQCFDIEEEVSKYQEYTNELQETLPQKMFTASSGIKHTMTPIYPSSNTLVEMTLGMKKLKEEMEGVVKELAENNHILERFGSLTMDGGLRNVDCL
Put plainly: Inhibition of TBK1 (unknown origin) at 1 uM relative to control. To be noted: values are per cent of control. In short, it runs like this: as §1

For assay [4], the target named is Cyclin-dependent kinase 8 (Homo sapiens) (UniProt P49336). Put plainly: Inhibition of CDK8 (unknown origin) at 1 uM relative to control; values are per cent of control.
Assay [5] deals with Serine/threonine-protein kinase Nek6 (Homo sapiens) (UniProt Q9HC98). Kind of assay: Inhibition of NEK6 (unknown origin) at 1 uM relative to control; values are per cent of control.
Sequence of Serine/threonine-protein kinase Nek6 (Homo sapiens) (Q9HC98 whole entry): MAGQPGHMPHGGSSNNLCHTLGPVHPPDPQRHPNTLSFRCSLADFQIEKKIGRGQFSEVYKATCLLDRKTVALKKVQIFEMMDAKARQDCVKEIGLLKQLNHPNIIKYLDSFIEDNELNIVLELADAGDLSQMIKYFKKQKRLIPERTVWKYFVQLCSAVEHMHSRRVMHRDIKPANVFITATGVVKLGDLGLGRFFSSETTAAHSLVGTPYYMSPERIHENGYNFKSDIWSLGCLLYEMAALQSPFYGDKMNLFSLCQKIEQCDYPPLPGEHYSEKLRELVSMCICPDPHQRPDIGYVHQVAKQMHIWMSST
In assay [6] the target is Serine/threonine-protein kinase OSR1 (Homo sapiens) (UniProt O95747). Kind of assay: Inhibition of OSR1 (unknown origin) at 1 uM relative to control; values are per cent of control.
Sequence of Serine/threonine-protein kinase OSR1 (Homo sapiens) (O95747 2-527 limits assumed): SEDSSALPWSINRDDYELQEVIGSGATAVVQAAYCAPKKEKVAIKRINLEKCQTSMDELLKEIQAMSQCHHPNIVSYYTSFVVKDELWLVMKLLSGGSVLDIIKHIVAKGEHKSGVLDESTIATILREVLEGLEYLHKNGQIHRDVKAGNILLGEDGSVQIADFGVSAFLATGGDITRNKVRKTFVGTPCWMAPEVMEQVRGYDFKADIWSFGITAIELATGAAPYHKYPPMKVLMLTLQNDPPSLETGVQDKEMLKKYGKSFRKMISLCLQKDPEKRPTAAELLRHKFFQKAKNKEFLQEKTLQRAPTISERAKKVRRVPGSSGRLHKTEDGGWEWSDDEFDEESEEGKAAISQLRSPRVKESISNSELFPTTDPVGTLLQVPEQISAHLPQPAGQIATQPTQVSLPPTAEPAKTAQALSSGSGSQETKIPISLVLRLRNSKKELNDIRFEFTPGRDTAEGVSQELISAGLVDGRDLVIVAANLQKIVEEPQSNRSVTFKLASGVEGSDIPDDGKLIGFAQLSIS
Assay [7] deals with T2, Calcium/calmodulin-dependent protein kinase type IV (Homo sapiens) (UniProt Q16566).
T2 sequence (whole entry): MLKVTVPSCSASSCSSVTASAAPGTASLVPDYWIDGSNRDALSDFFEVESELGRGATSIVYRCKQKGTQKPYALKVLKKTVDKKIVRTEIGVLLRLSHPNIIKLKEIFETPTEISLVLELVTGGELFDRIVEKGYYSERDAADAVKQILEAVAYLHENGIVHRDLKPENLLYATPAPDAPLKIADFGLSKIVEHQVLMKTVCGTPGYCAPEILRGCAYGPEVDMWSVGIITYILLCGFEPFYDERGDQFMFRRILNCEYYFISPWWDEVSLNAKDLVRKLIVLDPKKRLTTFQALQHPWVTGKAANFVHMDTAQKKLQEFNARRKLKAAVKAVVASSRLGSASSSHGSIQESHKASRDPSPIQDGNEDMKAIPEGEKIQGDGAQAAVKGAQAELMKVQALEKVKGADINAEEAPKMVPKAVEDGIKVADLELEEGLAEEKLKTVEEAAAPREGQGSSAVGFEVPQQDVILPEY
Put plainly: Inhibition of CAMK4 (unknown origin) at 1 uM relative to control; values are per cent of control.

Assay [8] concerns the target Death-associated protein kinase 1 (Homo sapiens) (UniProt P53355). Kind of assay: Inhibition of DAPK1 (unknown origin) at 1 uM relative to control; values are per cent of control.
Assay [9] concerns the target Ephrin type-A receptor 2 (Homo sapiens) (UniProt P29317). Kind of assay: Inhibition of EPHA2 (unknown origin) at 1 uM relative to control; values are per cent of control.
For assay [10], the target named is Casein kinase II subunit alpha (Homo sapiens) (UniProt P68400). Put plainly: Inhibition of CSNK2A1 (unknown origin) at 1 uM relative to control; values are per cent of control.
Sequence of Casein kinase II subunit alpha (Homo sapiens) (P68400 whole entry, looked up): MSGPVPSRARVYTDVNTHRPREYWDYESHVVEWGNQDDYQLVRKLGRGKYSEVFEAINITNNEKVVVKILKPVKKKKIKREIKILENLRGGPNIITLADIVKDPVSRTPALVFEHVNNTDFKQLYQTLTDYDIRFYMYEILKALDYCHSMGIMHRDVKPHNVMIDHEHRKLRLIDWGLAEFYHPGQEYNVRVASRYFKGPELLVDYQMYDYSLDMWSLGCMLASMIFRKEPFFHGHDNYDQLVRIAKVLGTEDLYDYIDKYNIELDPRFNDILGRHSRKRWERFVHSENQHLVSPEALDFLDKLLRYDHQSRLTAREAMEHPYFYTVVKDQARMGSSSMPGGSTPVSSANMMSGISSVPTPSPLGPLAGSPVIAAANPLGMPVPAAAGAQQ
The target in assay [11] is Tyrosine-protein kinase ABL1 (Homo sapiens) (UniProt P00519). Kind of assay: Inhibition of nonphosphorylated ABL1 (unknown origin) at 1 uM relative to control; values are per cent of control.
Sequence of Tyrosine-protein kinase ABL1 (Homo sapiens) (P00519 whole entry, the tested form may be a part): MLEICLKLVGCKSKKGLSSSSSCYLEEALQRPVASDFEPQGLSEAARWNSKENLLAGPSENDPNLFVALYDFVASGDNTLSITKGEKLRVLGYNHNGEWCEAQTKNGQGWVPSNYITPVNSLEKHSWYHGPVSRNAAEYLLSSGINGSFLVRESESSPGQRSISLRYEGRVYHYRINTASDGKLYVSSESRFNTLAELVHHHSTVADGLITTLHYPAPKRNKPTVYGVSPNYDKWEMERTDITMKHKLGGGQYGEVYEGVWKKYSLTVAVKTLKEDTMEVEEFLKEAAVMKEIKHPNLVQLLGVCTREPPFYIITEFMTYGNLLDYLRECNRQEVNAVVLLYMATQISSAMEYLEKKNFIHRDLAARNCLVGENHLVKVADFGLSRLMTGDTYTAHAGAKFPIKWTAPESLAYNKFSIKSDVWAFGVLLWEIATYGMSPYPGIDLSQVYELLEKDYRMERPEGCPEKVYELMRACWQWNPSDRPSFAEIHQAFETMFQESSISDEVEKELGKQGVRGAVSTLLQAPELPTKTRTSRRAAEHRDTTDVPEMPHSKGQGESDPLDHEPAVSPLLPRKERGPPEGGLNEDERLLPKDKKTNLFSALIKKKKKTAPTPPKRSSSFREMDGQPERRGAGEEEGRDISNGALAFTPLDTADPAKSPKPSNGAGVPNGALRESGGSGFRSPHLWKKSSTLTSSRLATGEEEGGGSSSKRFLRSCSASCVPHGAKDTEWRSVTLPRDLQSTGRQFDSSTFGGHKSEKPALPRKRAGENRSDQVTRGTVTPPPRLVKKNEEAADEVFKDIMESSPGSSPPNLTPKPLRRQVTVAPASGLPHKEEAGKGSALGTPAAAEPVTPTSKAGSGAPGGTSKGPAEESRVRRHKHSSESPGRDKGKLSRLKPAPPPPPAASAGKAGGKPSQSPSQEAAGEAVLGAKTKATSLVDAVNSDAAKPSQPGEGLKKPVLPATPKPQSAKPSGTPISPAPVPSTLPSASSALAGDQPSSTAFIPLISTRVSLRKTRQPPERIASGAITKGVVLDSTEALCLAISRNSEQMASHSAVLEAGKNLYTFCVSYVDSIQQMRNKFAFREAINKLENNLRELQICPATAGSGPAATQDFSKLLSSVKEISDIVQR
In assay [12] the target is Tyrosine-protein kinase JAK2 (Homo sapiens) (UniProt O60674). Put plainly: Inhibition of JH1 catalytic domain of JAK2 (unknown origin) at 1 uM relative to control; values are per cent of control.

Sequence of Ephrin type-A receptor 2 (Homo sapiens) (P29317 whole entry): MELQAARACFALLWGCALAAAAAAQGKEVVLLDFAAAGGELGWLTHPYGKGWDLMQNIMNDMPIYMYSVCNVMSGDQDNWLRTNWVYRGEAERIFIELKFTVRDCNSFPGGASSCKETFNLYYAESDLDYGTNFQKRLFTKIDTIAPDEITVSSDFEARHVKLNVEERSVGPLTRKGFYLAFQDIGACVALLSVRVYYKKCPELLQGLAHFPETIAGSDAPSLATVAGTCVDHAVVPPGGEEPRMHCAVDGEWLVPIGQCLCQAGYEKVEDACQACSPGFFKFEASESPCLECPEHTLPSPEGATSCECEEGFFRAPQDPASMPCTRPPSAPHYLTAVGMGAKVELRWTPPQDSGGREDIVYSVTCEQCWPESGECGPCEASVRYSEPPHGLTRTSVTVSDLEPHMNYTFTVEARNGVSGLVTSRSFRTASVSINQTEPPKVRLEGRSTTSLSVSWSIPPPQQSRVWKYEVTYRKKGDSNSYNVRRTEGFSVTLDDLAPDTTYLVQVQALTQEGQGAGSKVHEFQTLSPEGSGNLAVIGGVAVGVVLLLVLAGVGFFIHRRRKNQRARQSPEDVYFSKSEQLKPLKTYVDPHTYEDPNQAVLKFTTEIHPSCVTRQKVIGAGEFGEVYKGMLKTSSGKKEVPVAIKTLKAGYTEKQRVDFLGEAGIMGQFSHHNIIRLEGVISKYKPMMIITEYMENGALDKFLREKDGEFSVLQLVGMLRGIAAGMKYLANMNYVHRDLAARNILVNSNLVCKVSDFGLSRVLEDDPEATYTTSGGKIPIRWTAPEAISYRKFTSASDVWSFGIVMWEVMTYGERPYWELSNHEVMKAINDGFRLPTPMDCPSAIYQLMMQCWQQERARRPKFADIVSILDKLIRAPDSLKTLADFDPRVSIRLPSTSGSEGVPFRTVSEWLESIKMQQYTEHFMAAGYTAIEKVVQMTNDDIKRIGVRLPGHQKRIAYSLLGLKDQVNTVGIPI
Sequence of Death-associated protein kinase 1 (Homo sapiens) (P53355 whole entry, looked up): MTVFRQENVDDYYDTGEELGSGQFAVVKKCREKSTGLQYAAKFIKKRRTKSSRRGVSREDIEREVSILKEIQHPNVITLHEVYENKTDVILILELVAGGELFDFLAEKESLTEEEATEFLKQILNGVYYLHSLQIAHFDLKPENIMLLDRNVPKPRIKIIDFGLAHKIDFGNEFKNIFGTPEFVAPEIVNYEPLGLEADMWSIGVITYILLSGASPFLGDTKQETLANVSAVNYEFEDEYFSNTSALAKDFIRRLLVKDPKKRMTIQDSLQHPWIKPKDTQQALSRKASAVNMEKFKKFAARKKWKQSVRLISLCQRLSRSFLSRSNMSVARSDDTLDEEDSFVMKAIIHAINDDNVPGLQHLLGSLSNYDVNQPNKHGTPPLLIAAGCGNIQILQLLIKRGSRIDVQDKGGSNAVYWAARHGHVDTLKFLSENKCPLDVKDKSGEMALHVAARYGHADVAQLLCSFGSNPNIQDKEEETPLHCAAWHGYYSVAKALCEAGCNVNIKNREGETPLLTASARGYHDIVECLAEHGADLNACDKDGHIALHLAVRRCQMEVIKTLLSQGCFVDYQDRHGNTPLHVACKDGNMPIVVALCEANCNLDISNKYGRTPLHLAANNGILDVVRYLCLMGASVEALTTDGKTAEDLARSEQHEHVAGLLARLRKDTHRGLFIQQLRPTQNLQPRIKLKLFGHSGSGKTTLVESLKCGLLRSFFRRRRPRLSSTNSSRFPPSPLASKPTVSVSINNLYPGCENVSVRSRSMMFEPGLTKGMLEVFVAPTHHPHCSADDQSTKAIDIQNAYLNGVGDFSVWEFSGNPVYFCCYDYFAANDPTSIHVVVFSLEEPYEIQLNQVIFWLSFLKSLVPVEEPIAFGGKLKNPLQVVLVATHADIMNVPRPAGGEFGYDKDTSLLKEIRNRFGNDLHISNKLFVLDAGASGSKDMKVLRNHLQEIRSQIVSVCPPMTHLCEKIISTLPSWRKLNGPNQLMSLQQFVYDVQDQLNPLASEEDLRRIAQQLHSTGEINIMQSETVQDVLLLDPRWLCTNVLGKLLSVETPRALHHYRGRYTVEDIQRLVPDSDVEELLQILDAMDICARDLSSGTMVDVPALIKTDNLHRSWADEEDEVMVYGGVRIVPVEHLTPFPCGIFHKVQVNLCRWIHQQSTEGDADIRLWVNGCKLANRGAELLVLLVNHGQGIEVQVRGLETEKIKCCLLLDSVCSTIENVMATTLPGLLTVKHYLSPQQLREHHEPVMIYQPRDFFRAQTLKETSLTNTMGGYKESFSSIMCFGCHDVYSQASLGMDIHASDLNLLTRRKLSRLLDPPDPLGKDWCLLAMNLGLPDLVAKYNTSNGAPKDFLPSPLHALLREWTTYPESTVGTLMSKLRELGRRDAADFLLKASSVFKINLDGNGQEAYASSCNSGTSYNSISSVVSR

For orientation: residual activity means the activity still measured, relative to the control. As for `CCOC(=O)c1sc(-c2ccncc2)nc1O`, the figures for the residual binding, % of control in assay [1], in assay [2] and in assay [3] were 100%, 97% and 100%, respectively. Further, the residual activity amounted to 82% in assay [4]; 65% in assay [5]; 100% in [6]; 76% in assay [7]; 77% in assay [8]; 78% in assay [9]. The residual activity in assay [10] turned out to be 50%; in [11] it was 87%; in assay [12] it was 100%.

For `NC(=O)c1sc(-c2ccnc(N)n2)nc1-c1ccc(Cl)cc1Cl`, the residual binding, % of control in [1] was 69%; in assay [2], 72%; in assay [3], 85%. Further, the residual activity came out at 97% in assay [4]; 81% in [5]; 82% in assay [6]; 100% in assay [7]; 100% in [8]; 88% in assay [9]. In addition, the figures for the residual activity in [10], in [11] and in [12] were 66%, 100% and 100%, respectively.

Regarding `COc1ccc(-c2nc(-c3ccnc(N)n3)sc2C(N)=O)c(Cl)c1`, the residual binding, % of control came out at 70% in assay [1], 56% in [2] and 100% in [3]. Besides, the residual activity in assay [4] was 84%; in assay [5], 85%; in assay [6], 92%; in [7], 100%; in assay [8], 100%; in assay [9], 80%. Moreover, the residual activity in assay [10] came out at 95%; in [11] it was 100%; in [12], 100%.

The values above are taken from ChEMBL document CHEMBL3259739, “Synthesis and structure-activity relationship of trisubstituted thiazoles as Cdc7 kinase inhibitors” (Eur J Med Chem, 2014).
